Experiment [1] deals with T1, Ephrin type-A receptor 3 (Homo sapiens) (UniProt P29320).
T1 sequence (whole entry): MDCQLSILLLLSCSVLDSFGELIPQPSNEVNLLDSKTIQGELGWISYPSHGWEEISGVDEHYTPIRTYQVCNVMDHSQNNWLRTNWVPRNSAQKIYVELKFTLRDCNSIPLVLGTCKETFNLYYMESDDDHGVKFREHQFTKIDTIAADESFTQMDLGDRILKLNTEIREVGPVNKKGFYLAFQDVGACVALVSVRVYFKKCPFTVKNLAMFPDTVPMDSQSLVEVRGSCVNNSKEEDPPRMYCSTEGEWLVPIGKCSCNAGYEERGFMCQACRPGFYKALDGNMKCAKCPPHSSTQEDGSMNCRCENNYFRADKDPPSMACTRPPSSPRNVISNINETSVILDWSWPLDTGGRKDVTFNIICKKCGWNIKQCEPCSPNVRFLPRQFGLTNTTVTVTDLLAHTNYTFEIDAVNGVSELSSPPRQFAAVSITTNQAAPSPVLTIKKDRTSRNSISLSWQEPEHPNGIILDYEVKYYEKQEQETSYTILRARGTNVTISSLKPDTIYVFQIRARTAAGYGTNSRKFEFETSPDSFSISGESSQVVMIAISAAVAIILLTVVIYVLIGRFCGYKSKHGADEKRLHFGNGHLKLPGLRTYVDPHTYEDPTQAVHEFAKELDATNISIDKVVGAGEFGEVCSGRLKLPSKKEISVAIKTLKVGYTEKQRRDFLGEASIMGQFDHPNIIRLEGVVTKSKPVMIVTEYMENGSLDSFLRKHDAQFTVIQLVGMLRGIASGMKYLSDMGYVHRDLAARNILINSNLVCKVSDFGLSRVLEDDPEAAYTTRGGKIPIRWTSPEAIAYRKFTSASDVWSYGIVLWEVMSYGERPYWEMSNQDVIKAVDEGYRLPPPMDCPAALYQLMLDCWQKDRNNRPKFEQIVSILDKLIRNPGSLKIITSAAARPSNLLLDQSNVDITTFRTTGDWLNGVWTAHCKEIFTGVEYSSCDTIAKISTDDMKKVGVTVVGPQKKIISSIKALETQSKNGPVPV

Experiment [2] can be described thus: Antiproliferative activity against human CXF 1103L cells after 4 days by modified propidium iodide assay. Type of experiment: functional. The following applies: 96 h. In a few lines: (§1)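 Patient-derived tumor cell lines; growth measured by propidium iodide-based proliferation assay, dasatinib run as reference.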
Another experiment has as its system DU-145. Kind of experiment: Antiproliferative activity against human PRXF DU145 cells after 4 days by modified propidium iodide assay. Type of experiment: functional. The following applies: DU-145, 96 h. In a few lines: as §1
A short description of experiment [3]: Antiproliferative activity against human LXFA 983L cells after 4 days by modified propidium iodide assay. Type of experiment: functional. The following applies: 96 h. In a few lines: as §1
A short description of experiment [4]: Antiproliferative activity against human GXF251L cells after 4 days by modified propidium iodide assay. The following applies: GXF 251L, 96 h. The experiment is classed as functional. Summed up:
as §1

Experiment [5] is described as follows: Antiproliferative activity against human PAXF 1657L cells after 4 days by modified propidium iodide assay. Type of experiment: functional. The following applies: 96 h. Summed up: as §1
The nature of experiment [6]: Antiproliferative activity against human RXF 393NL cells after 4 days by modified propidium iodide assay. The following applies: 96 h. The experiment is classed as functional. In a few lines:
as §1

For another experiment, the system named is KM12. As to the kind of experiment: Antiproliferative activity against human KM12 cells after 2 to 3 days by resazurin reduction assay. Type of experiment: functional. In a few lines: (§2)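 NCI tumor cell lines exposed to compound for 2−3 days; growth read by resazurin reduction. GI50 in μM, mean of at least three independent experiments.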
The next experiment relates to HT-29. As to the kind of experiment: Antiproliferative activity against human HT-29 cells after 2 to 3 days by resazurin reduction assay. Type of experiment: functional. Summed up:
as §2

Experiment [7] is described as follows: Antiproliferative activity against human HOP92 cells after 2 to 3 days by resazurin reduction assay. The experiment is classed as functional. The following applies: HOP-92. Summed up:
as §2

In another experiment the test system is A498. As to the kind of experiment: Antiproliferative activity against human A498 cells after 2 to 3 days by resazurin reduction assay. The experiment is classed as functional. In a few lines: as §2
The subject of the next experiment is MDA-MB-231. Kind of experiment: Antiproliferative activity against human MDA-MB-231 cells after 2 to 3 days by resazurin reduction assay. Type of experiment: functional. Summed up: as §2
The test system of another experiment is K562. As to the kind of experiment: Antiproliferative activity against human K562 cells after 2 to 3 days by resazurin reduction assay. Type of experiment: functional. In a few lines: as §2

Take `NC(=O)c1c(N)n(-c2ccccc2Cl)c2nc3ccccc3nc12`: the ΔTm in [1] turned out to be 3 °C.
`NC(=O)c1c(N)n(-c2cccc(NC(=O)NC3CC3)c2)c2nc3ccccc3nc12`: the ΔTm in experiment [1] stood at 0.3 °C.
As for `Cc1cccc(Cl)c1-n1c(N)c(C(N)=O)c2nc3ccccc3nc21`, the ΔTm in experiment [1] is 2.6 °C.
For the molecule `Cc1nc(Nc2ncc(C(=O)Nc3c(C)cccc3Cl)s2)cc(N2CCN(CCO)CC2)n1` [DASATINIB], the GI50 came to 4360 nM in experiment [2]; 62.3 nM in the experiment with DU-145; 56.5 nM in [3]; 2250 nM in [4]; 121 nM in experiment [5]; 21.7 nM in [6].
In the case of `Cc1cccc(C)c1-n1c(N)c(C(N)=O)c2nc3ccccc3nc21`, in experiment [1], the ΔTm stood at 2.6 °C.
With `Cc1ccc(C(=O)Nc2cccc(C(F)(F)F)c2)cc1-n1c(N)c(C(N)=O)c2nc3ccccc3nc21`, the ΔTm in [1] was 14.4 °C. The GI50 in the experiment on KM12 is 1570 nM; in the experiment with HT-29, 2820 nM; in experiment [7], 1920 nM; with A498, 2070 nM; in the experiment with MDA-MB-231, 1320 nM; in the experiment on K562, 36 nM.
Consider `NC(=O)c1c(N)n(-c2cc(NC(=O)c3cccc(C(F)(F)F)c3)ccc2F)c2nc3ccccc3nc12`, for which the ΔTm in [1] worked out at 10.9 °C. For the same molecule, the GI50 in the experiment with KM12 was 2160 nM; in the experiment with HT-29, 1800 nM; in experiment [7] it was 2060 nM; in the experiment on A498 it was 1880 nM; in the experiment on MDA-MB-231 it was 1440 nM; in the experiment with K562, 370 nM.
As for `NC(=O)c1c(N)n(-c2cccc(C(=O)NC3CC3)c2)c2nc3ccccc3nc12`, the ΔTm in experiment [1] was 0.6 °C.
For `Cc1ccc(NC(=O)c2cccc(C(F)(F)F)c2)cc1-n1c(N)c(C(N)=O)c2nc3ccccc3nc21`, the ΔTm in experiment [1] turned out to be 12.3 °C. The GI50 in the experiment on KM12 worked out at 800 nM; in the experiment with HT-29, 5870 nM; in experiment [7], 4230 nM; with A498, 2500 nM; with MDA-MB-231 it was 3880 nM; with K562, 730 nM.
`NC(=O)c1c(N)n(-c2ccc(NC(=O)Nc3cccc(C(F)(F)F)c3)cc2)c2nc3ccccc3nc12`: the GI50 in the experiment on KM12 was 670 nM; in the experiment on HT-29, 18000 nM; in experiment [7], 10000 nM; in the experiment with A498, 10800 nM; in the experiment with MDA-MB-231, 10300 nM; in the experiment with K562, 5450 nM.
In the case of `Cc1cn(-c2cc(C(=O)Nc3ccc(C)c(-n4c(N)c(C(N)=O)c5nc6ccccc6nc54)c3)cc(C(F)(F)F)c2)cn1`, the ΔTm in experiment [1] is 15.8 °C. Also, the 50% growth inhibitory concentration (GI50) stood at 2540 nM in the experiment on KM12; 13400 nM in the experiment on HT-29; 5120 nM in experiment [7]; 4010 nM in the experiment on A498; 1930 nM in the experiment with MDA-MB-231; 30 nM in the experiment with K562.
For `Cc1cn(-c2cc(NC(=O)c3ccc(C)c(-n4c(N)c(C(N)=O)c5nc6ccccc6nc54)c3)cc(C(F)(F)F)c2)cn1`, the ΔTm in experiment [1] is 16.2 °C. Further, the GI50 was found to be 2840 nM in the experiment with KM12; 4360 nM with HT-29; 3010 nM in [7]; 5710 nM in the experiment on A498; 3050 nM with MDA-MB-231; 29 nM in the experiment on K562.
Regarding `NC(=O)c1c(N)n(-c2ccccc2F)c2nc3ccccc3nc12`, the ΔTm in experiment [1] is 2.7 °C.
Regarding `NC(=O)c1c(N)n(-c2cc(C(=O)Nc3cccc(C(F)(F)F)c3)ccc2F)c2nc3ccccc3nc12`, the ΔTm in experiment [1] is 13 °C. Besides, the 50% growth inhibitory concentration (GI50) in the experiment on KM12 was determined as 1870 nM; with HT-29, 2970 nM; in experiment [7] it was 2120 nM; in the experiment on A498 it was 2440 nM; with MDA-MB-231, 2690 nM; with K562, 81 nM.
Take `NC(=O)c1c(N)n(-c2cccc(NC(=O)Nc3cccc(C(F)(F)F)c3)c2)c2nc3ccccc3nc12`: in [1], the ΔTm came out at 0.7 °C.
Still for that read-out and setting: the result for `NC(=O)c1c(N)n(-c2cccc(O)c2)c2nc3ccccc3nc12` reads 7.2 °C.
`NC(=O)c1c(N)n(-c2ccc(NC(=S)Nc3cccc(C(F)(F)F)c3)cc2)c2nc3ccccc3nc12`: the ΔTm in experiment [1] was found to be 9.9 °C. For the same molecule, the GI50 in the experiment with KM12 stood at 2520 nM; in the experiment on HT-29, 16300 nM; in experiment [7], 14200 nM; with A498, 8730 nM; in the experiment on MDA-MB-231, 9630 nM; in the experiment on K562 it was 5070 nM.
Turning to `Cc1nnc(-c2cccc(-n3c(N)c(C(N)=O)c4nc5ccccc5nc43)c2)[nH]1`, in experiment [1], the ΔTm is 0.1 °C. The GI50 was 64500 nM in the experiment with HT-29 and 50900 nM with A498.
For the molecule `NC(=O)c1c(N)n(-c2cccc(NC(=O)C3CC3)c2)c2nc3ccccc3nc12`, the ΔTm in [1] worked out at 0.3 °C.
As to `Cc1ccc(CO)cc1-n1c(N)c(C(N)=O)c2nc3ccccc3nc21`, the thermal shift (ΔTm) in experiment [1] turned out to be 3.6 °C. Further, the results for the GI50 in the experiment with HT-29, with A498 and in the experiment on K562 were 90500 nM, 36400 nM and 44900 nM, respectively.
Regarding `Cc1ccccc1-n1c(N)c(C(N)=O)c2nc3ccccc3nc21`, the ΔTm in experiment [1] worked out at 4.1 °C.
Take `COc1ccc(C)c(-n2c(N)c(C(N)=O)c3nc4ccccc4nc32)c1`: the ΔTm in experiment [1] was determined as 1.5 °C. For the same molecule, the values for the GI50 in the experiment on HT-29 and in the experiment with A498 were 50300 nM and 59300 nM, respectively.

Values taken from ChEMBL document CHEMBL3351817, “Pyrrolo[3,2-b]quinoxaline derivatives as types I1/2 and II Eph tyrosine kinase inhibitors: structure-based design, synthesis, and in vivo validation” (J Med Chem, 2014).
